These results are taken from ChEMBL document CHEMBL4732199, “Potent and orally bioavailable CDK8 inhibitors: Design, synthesis, structure-activity relationship analysis and biological evaluation” (Eur J Med Chem, 2021).

Data set [1] can be described thus: Oral bioavailability in BALB/c mouse at 10 mg/kg measured up to 24 hrs by LC-MS/MS analysis. As to conditions: in vivo.
Data set [2] addresses Protein kinase C theta type (Homo sapiens, UniProt Q04759). The data set can be described thus: Inhibition of human full length PKCtheta at 1 uM using histone H1 as substrate incubated for 40 mins in presence of [gamma-33P]-ATP by scintillation counting method relative to control. Put shortly: (§1)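 Single-point screen of residual kinase activity (%) at 1 µM compound. Run as a contract radiometric [γ-33P]-ATP kinase assay, either the KinaseProfiler service or the HotSpot assay. ATP was set at the experimentally determined Km(ATP) of each kinase.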

Data set [3] is described as follows: Half life in BALB/c mouse at 2 mg/kg, iv measured up to 24 hrs by LC-MS/MS analysis. The settings on record: in vivo.
Data set [4] has as its target CDK9/cyclin T1 (Homo sapiens) (UniProt O60563+P50750). Nature of the data set: Inhibition of CDK9/Cyclin T1 (unknown origin) at 1 uM relative to control. It counts as protein-complex assay. Put shortly:
(§2)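 Residual activity of each kinase with compound at 1 µM, measured in a contracted radioisotope-based kinase profiling assay and expressed as % kinase activity remaining.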

The target in data set [5] is CDK2/Cyclin A2 (Homo sapiens) (UniProt P24941+P20248). Nature of the data set: Inhibition of CDK2/cyclin-A (unknown origin) at 1 uM. Format: protein-complex assay. Put shortly: as §2
The nature of data set [6]: Half life in BALB/c mouse at 10 mg/kg, po measured up to 24 hrs by LC-MS/MS analysis. As to conditions: in vivo.
Data set [7] deals with Glycogen synthase kinase-3 beta (Homo sapiens), P49841 [UNDEFINED MUTATION]. The data set can be described thus: Inhibition of human GSKbeta H350L mutant (2 to 3nd residues) at 1 uM using YRRAAVPPSPSLSRHSSPHQS(p) EDEEE as substrate incubated for 40 mins in presence of [gamma-33P]-ATP by scintillation counting method relative to control. Put shortly:
as §1

The target of data set [8] is CDK18/Cyclin Y (Homo sapiens) (UniProt Q07002+Q8ND76). Nature of the data set: Inhibition of CDK18/Cyclin Y (unknown origin) at 1 uM. Format: protein-complex assay. Put shortly:
as §2

Data set [9] in a line: Inhibition of CYP4501A in human liver microsomes using ethoxyresorufin O-deethylation as substrate by LC-MS/MS analysis. For orientation: Liver microsomes are vesicles of endoplasmic reticulum, rich in cytochrome P450 enzymes.
Data set [10] in a line: Cmax in BALB/c mouse at 2 mg/kg, iv measured up to 24 hrs by LC-MS/MS analysis. The settings on record: in vivo.
Data set [11] can be described thus: Tmax in BALB/c mouse at 2 mg/kg, iv measured up to 24 hrs by LC-MS/MS analysis. As to conditions: in vivo.
Data set [12] in a line: Toxicity in BALB/c mouse assessed as disordered chondrocyte columns at 70 mg/kg, po administered once daily for 7 days and measured on day 15. It counts as organism-based. The settings on record: in vivo, 168 h, time 7 day.
Data set [13] concerns the target Cyclin-dependent kinase 5/CDK5 activator 1 (Homo sapiens) (UniProt Q00535+Q15078). The data set can be described thus: Inhibition of CDK5/p35 (unknown origin) at 1 uM. It counts as protein-complex assay. Put shortly:
as §2

A short description of data set [14]: Toxicity in BALB/c mouse assessed as loss of ground substance at 70 mg/kg, po administered once daily for 7 days and measured on day 15. As to conditions: in vivo, 168 h, time 7 day. Format: organism-based.
Data set [15] deals with Cyclin-dependent kinase 14/Cyclin-Y (Homo sapiens) (UniProt O94921+Q8ND76). Nature of the data set: Inhibition of CDK14/Cyclin Y (unknown origin) at 1 uM. Format: protein-complex assay. Put shortly: as §2

Activity calls are given as the source filed them. The calls are words filed in the database; no cut-off is given here.

Sequence of Cyclin-dependent kinase 5/CDK5 activator 1 (Homo sapiens) (Q00535 whole entry): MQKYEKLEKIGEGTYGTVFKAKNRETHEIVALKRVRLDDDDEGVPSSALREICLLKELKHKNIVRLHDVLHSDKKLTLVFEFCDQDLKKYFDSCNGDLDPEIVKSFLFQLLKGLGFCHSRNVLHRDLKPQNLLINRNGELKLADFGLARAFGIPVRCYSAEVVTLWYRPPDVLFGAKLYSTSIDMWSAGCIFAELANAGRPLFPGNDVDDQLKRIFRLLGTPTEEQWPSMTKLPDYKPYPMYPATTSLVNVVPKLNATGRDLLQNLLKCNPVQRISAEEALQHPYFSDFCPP
Sequence of Cyclin-dependent kinase 5/CDK5 activator 1 (Homo sapiens) (Q15078 99-307 partner limits assumed): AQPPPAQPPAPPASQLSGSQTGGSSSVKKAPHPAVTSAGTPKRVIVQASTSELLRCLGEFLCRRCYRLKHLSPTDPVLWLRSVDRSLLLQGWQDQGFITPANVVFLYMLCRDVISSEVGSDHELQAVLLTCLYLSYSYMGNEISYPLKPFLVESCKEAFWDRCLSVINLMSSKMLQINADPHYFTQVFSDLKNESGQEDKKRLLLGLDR
Sequence of Protein kinase C theta type (Q04759 whole entry, looked up): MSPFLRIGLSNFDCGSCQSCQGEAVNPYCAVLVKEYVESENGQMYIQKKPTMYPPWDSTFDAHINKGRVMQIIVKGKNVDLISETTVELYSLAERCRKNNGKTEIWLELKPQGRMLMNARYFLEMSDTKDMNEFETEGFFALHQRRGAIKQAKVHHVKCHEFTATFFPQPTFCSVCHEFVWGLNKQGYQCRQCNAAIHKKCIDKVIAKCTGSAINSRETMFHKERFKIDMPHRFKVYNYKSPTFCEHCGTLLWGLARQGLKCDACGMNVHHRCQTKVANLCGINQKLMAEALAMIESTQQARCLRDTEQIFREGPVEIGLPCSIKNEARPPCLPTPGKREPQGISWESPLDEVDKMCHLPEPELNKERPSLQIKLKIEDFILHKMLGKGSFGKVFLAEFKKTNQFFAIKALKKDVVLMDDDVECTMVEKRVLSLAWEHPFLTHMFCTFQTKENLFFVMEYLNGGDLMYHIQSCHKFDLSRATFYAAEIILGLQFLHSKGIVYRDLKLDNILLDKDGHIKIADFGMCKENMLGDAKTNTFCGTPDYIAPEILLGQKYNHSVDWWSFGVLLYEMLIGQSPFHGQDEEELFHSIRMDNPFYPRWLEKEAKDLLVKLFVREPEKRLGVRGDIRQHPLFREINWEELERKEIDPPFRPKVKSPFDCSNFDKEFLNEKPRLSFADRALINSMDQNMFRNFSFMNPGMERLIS
Sequence of Glycogen synthase kinase-3 beta (Homo sapiens), P49841 [UNDEFINED MUTATION] (P49841 whole entry, looked up, stated change not applied): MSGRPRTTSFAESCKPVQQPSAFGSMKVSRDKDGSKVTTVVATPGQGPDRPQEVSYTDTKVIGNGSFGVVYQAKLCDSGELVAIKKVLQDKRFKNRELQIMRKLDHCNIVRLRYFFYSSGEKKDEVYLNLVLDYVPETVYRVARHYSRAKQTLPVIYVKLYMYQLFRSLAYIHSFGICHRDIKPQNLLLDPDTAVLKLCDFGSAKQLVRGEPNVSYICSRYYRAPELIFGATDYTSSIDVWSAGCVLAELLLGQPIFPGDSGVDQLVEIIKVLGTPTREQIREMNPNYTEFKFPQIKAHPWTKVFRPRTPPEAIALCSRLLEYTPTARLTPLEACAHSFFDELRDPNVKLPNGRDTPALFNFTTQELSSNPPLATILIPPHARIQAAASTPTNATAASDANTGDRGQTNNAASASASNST

The term bioavailability denotes the share of a dose that reaches the circulation, judged against a reference dose that is usually intravenous. A higher bioavailability goes with much systemic uptake. A word on the inhibition: it is how much of the control response was suppressed. In general, half-life refers to how long it takes for the measured level to halve. As a reminder, the IC50 is the concentration needed to halve the response being measured. Low values mean inhibition by little substance, high ones a need for much substance. As usually defined, the Cmax is the peak of the concentration-time curve. The term Tmax denotes the time from dosing to the highest level. For the compound `O=C1NCCC12CCN(c1c(Cl)cncc1-c1cc3ccccc3o1)CC2`, in data set [1], the bioavailability was found to be 33%. Further, the inhibition in data set [2], in [4] and in data set [7] was over 50% in each case. In addition, the half-life was 20.4 min in data set [3] and 66.6 min in data set [6]. Moreover, the inhibition entry in data set [5], in data set [8], in data set [13] and in data set [15] was “inactive” each time. Moreover, the IC50 in data set [9] came out at 7.7 µM. In data set [10], this compound came in with a Cmax of 3.44 µM. For the same compound, in data set [11], the Tmax was 2.4 min. Moreover, the Activity entry in data set [12] and in [14] was “Toxic” in each case.
